Consider 15 molecules from ChEMBL document CHEMBL2346496, “Discovery of new benzothiazole-based inhibitors of breakpoint cluster region-Abelson kinase including the T315I mutant” (J Med Chem, 2013).

Each structure is given as a SMILES string. Values after ≈ are worked out from the molar mass of the structure shown.

Series [1] is described as follows: cells. Conditions: Mus musculus, BaF3, 48 h.
Series [2] can be described thus: cells. To be noted: Mus musculus, BaF3, 48 h. The source holds these as a separate data set.
A further series has as its system K562. Kind of series: cells. Conditions: Homo sapiens.
Series [3] in a line: cells. To be noted: Mus musculus, BaF3, 48 h. This is another data set of the same source.
The nature of series [4]: Stability of the compound at 37 degC at pH 6.7 after 24 hrs by UPLC method. The series is classed as physicochemical. Conditions: buffer, read-out: Stability. Summed up:
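Stability followed by UPLC over 24 h at 37 °C, pH 6.7.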

Series [5] can be described thus: Aqueous solubility of the compound at pH 6.7. In kind it is physicochemical.
The subject of another series is BaF3. Kind of series: Cytotoxicity against mouse BA/F3 cells transfected with Bcr-Abl T315I mutant after 48 hrs by XTT assay.
Series [6] addresses Aurora kinase B (Homo sapiens) (UniProt Q96GD4). The experiment in a line: Inhibition of AURKB (unknown origin) at 1 uM relative to control; values are per cent of control.
Series [7] has as its system Tyrosine-protein kinase ABL1 (Homo sapiens), P00519 [T315I]. The experiment in a line: Inhibition of breakpoint cluster region-Abelson tyrosine kinase T315I mutant (unknown origin) at 1 uM relative to control; values are per cent of control.
For series [8], the target named is Mitogen-activated protein kinase 14 (Homo sapiens) (UniProt Q16539). Kind of series: Inhibition of P38alpha (unknown origin) at 1 uM relative to control; values are per cent of control.
Series [9] concerns the target Platelet-derived growth factor receptor beta (Homo sapiens) (UniProt P09619). The experiment in a line: Inhibition of PDGFRB (unknown origin) at 1 uM relative to control; values are per cent of control.
For series [10], the target named is Serine/threonine-protein kinase PLK3 (Homo sapiens) (UniProt Q9H4B4). Kind of series: Inhibition of PLK3 (unknown origin) at 1 uM relative to control; values are per cent of control.
The target in series [11] is Rho-associated protein kinase 2 (Homo sapiens) (UniProt O75116). Kind of series: Inhibition of ROCK2 (unknown origin) at 1 uM relative to control; values are per cent of control.
Series [12] has as its target cAMP-dependent protein kinase catalytic subunit alpha (Homo sapiens) (UniProt P17612). The experiment in a line: Inhibition of PKAC-a (unknown origin) at 1 uM relative to control; values are per cent of control.
In series [13] the target is Inhibitor of nuclear factor kappa-B kinase subunit alpha (Homo sapiens) (UniProt O15111). The experiment in a line: Inhibition of IKK alpha (unknown origin) at 1 uM relative to control; values are per cent of control.
In series [14] the target is Phosphatidylinositol 4,5-bisphosphate 3-kinase catalytic subunit alpha isoform (Homo sapiens) (UniProt P42336). Kind of series: Inhibition of PI3KCA (unknown origin) at 1 uM relative to control; values are per cent of control.
For series [15], the system named is Tyrosine-protein kinase ABL1 (Homo sapiens), P00519 [E255K]. The experiment in a line: Inhibition of phosphorylated breakpoint cluster region-Abelson tyrosine kinase E255K mutant (unknown origin) at 1 uM relative to control; values are per cent of control.
Series [16] deals with Mast/stem cell growth factor receptor Kit (Homo sapiens) (UniProt P10721). Kind of series: Inhibition of KIT (unknown origin) at 1 uM relative to control; values are per cent of control.
Series [17] concerns the target Epidermal growth factor receptor (Homo sapiens) (UniProt P00533). Kind of series: Inhibition of EGFR (unknown origin) at 1 uM relative to control; values are per cent of control.
The target of series [18] is Angiopoietin-1 receptor (Homo sapiens) (UniProt Q02763). Kind of series: Inhibition of TIE2 (unknown origin) at 1 uM relative to control; values are per cent of control.
In series [19] the target is Tyrosine-protein kinase ABL1 (Homo sapiens, UniProt P00519, T315I). The experiment in a line: Inhibition of breakpoint cluster region-Abelson tyrosine kinase T315I mutant (unknown origin) using [gamma-33P]ATP as substrate by radiometric kinase assay.
For series [20], the target named is Dual specificity mitogen-activated protein kinase kinase 1 (Homo sapiens) (UniProt Q02750). The experiment in a line: Inhibition of MEK1 (unknown origin) at 1 uM relative to control; values are per cent of control.
Chain of Dual specificity mitogen-activated protein kinase kinase 1 (Homo sapiens) (Q02750 whole entry): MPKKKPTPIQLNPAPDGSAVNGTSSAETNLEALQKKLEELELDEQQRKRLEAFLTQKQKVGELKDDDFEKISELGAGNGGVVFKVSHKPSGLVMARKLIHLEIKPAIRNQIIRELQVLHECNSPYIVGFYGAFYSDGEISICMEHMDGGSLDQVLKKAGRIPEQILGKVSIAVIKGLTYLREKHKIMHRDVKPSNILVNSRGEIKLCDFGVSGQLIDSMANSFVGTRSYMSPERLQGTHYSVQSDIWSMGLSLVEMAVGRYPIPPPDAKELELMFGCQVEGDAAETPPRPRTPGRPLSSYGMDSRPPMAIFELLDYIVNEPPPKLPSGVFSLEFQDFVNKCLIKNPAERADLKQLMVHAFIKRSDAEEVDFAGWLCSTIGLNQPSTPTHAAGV
Series [21] deals with Dual specificity mitogen-activated protein kinase kinase 2 (Homo sapiens) (UniProt P36507). The experiment in a line: Inhibition of MEK2 (unknown origin) at 1 uM relative to control; values are per cent of control.
Series [22] addresses Proto-oncogene tyrosine-protein kinase Src (Homo sapiens) (UniProt P12931). The experiment in a line: Inhibition of SRC (unknown origin) at 1 uM relative to control; values are per cent of control.
Series [23] deals with Aurora kinase A (Homo sapiens) (UniProt O14965). The experiment in a line: Inhibition of AURKA (unknown origin) at 1 uM relative to control; values are per cent of control.
Chain of Aurora kinase A (Homo sapiens) (O14965 whole entry): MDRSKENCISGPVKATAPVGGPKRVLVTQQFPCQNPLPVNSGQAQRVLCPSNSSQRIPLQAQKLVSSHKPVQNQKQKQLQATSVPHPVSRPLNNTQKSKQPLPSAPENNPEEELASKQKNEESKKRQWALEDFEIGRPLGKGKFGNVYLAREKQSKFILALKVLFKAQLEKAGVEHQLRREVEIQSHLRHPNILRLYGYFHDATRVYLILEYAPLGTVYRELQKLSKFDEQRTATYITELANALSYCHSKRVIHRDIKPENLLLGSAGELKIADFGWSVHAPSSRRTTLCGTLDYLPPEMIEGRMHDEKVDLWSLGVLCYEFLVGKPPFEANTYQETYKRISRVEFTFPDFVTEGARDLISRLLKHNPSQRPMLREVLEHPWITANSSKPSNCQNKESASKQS
Series [24] concerns the target Glycogen synthase kinase-3 beta (Homo sapiens) (UniProt P49841). Kind of series: Inhibition of GSK3b (unknown origin) at 1 uM relative to control; values are per cent of control.
For series [25], the target named is RAC-alpha serine/threonine-protein kinase (Homo sapiens) (UniProt P31749). Kind of series: Inhibition of AKT1 (unknown origin) at 1 uM relative to control; values are per cent of control.
The target of series [26] is Serine/threonine-protein kinase pim-1 (Homo sapiens) (UniProt P11309). Kind of series: Inhibition of PIM1 (unknown origin) at 1 uM relative to control; values are per cent of control.
Chain of Serine/threonine-protein kinase pim-1 (Homo sapiens) (P11309 whole entry, looked up): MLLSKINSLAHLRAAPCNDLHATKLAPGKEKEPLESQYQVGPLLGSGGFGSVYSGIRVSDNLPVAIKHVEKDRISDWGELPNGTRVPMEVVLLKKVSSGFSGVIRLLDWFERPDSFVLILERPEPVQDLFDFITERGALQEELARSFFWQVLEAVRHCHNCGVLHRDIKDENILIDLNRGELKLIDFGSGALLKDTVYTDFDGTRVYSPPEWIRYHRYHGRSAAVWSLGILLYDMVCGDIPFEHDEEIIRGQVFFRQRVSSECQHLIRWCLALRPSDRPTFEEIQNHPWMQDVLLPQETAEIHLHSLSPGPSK
The species entered for series [27] is Homo sapiens. The experiment in a line: Inhibition of phosphorylated breakpoint cluster region-Abelson tyrosine kinase (unknown origin) at 1 uM relative to control; values are per cent of control.
Series [28] addresses Cyclin-dependent kinase 2 (Homo sapiens) (UniProt P24941). The experiment in a line: Inhibition of CDK2 (unknown origin) at 1 uM relative to control; values are per cent of control.
The target of series [29] is Platelet-derived growth factor receptor alpha (Homo sapiens) (UniProt P16234). Kind of series: Inhibition of PDGFRA (unknown origin) at 1 uM relative to control; values are per cent of control.
In series [30] the target is Fibroblast growth factor receptor 2 (Homo sapiens) (UniProt P21802). The experiment in a line: Inhibition of FGFR2 (unknown origin) at 1 uM relative to control; values are per cent of control.
In series [31] the target is Receptor-type tyrosine-protein kinase FLT3 (Homo sapiens) (UniProt P36888). Kind of series: Inhibition of FLT3 (unknown origin) at 1 uM relative to control; values are per cent of control.
For series [32], the target named is Serine/threonine-protein kinase PAK 1 (Homo sapiens) (UniProt Q13153). The experiment in a line: Inhibition of PAK1 (unknown origin) at 1 uM relative to control; values are per cent of control.
Chain of Serine/threonine-protein kinase PAK 1 (Homo sapiens) (Q13153 whole entry): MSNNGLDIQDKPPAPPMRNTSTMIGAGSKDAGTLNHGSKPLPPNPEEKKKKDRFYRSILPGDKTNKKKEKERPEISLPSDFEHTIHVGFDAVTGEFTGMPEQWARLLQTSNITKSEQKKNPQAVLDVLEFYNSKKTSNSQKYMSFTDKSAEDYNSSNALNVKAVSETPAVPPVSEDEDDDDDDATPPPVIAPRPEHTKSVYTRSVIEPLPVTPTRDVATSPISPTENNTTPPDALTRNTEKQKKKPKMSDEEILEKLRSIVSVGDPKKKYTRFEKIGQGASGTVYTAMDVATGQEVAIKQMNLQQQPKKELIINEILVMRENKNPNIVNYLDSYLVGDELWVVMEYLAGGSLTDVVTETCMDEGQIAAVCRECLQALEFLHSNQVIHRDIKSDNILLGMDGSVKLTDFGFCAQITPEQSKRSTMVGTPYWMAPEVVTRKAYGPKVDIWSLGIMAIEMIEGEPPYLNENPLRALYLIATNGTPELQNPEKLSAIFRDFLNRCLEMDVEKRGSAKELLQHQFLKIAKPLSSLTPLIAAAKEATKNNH
The target of series [33] is Serine/threonine-protein kinase B-raf (Homo sapiens) (UniProt P15056). Kind of series: Inhibition of BRAF (unknown origin) at 1 uM relative to control; values are per cent of control.
Series [34] deals with Ribosomal protein S6 kinase alpha-3 (Homo sapiens) (UniProt P51812). Kind of series: Inhibition of RSK2 (unknown origin) at 1 uM relative to control; values are per cent of control.
For series [35], the target named is Focal adhesion kinase 1 (Homo sapiens) (UniProt Q05397). The experiment in a line: Inhibition of FAK (unknown origin) at 1 uM relative to control; values are per cent of control.
Series [36] concerns the target 3-phosphoinositide-dependent protein kinase 1 (Homo sapiens) (UniProt O15530). The experiment in a line: Inhibition of PDPK1 (unknown origin) at 1 uM relative to control; values are per cent of control.
The target in series [37] is Serine/threonine-protein kinase PLK1 (Homo sapiens) (UniProt P53350). Kind of series: Inhibition of PLK1 (unknown origin) at 1 uM relative to control; values are per cent of control.
Chain of Serine/threonine-protein kinase PLK1 (Homo sapiens) (P53350 whole entry): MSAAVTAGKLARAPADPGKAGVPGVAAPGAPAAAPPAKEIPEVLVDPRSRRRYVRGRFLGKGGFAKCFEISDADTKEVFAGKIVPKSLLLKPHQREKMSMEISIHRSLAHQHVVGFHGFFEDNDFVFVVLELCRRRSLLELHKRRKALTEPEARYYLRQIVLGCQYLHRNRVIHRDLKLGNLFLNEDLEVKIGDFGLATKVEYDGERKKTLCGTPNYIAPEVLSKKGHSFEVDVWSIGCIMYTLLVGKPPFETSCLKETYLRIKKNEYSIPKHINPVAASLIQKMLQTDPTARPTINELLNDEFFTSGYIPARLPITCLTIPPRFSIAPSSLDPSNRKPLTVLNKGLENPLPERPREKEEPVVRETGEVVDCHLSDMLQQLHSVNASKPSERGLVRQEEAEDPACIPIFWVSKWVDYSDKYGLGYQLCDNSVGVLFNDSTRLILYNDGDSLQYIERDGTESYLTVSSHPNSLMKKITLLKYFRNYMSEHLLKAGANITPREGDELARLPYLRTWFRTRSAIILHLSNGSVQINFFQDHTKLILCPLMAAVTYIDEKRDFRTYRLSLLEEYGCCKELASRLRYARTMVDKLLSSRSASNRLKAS
Series [38] addresses Insulin-like growth factor 1 receptor (Homo sapiens) (UniProt P08069). The experiment in a line: Inhibition of IGF1R (unknown origin) at 1 uM relative to control; values are per cent of control.
The species entered for series [39] is Homo sapiens. Kind of series: Inhibition of CDK11 (unknown origin) at 1 uM relative to control; values are per cent of control.
Series [40] concerns the target Mitogen-activated protein kinase 8 (Homo sapiens) (UniProt P45983). The experiment in a line: Inhibition of JNK1 (unknown origin) at 1 uM relative to control; values are per cent of control.
Series [41] deals with Hepatocyte growth factor receptor (Homo sapiens) (UniProt P08581). The experiment in a line: Inhibition of MET (unknown origin) at 1 uM relative to control; values are per cent of control.
The target in series [42] is Mitogen-activated protein kinase 3 (Homo sapiens) (UniProt P27361). Kind of series: Inhibition of ERK1 (unknown origin) at 1 uM relative to control; values are per cent of control.
Chain of Mitogen-activated protein kinase 3 (Homo sapiens) (P27361 whole entry): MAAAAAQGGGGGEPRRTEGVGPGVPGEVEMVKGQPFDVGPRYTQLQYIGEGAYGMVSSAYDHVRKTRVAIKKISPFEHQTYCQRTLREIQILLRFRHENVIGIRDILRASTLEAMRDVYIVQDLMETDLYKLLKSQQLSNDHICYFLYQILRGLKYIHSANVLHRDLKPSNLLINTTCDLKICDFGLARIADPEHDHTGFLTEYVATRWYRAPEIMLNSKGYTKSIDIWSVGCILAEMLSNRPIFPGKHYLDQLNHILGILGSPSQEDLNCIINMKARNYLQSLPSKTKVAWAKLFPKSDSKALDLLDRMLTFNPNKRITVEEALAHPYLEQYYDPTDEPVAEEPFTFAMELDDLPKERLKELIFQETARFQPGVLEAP
The target of series [43] is Tyrosine-protein kinase JAK2 (Homo sapiens) (UniProt O60674). The experiment in a line: Inhibition of JAK2 (unknown origin) at 1 uM relative to control; values are per cent of control.
For series [44], the target named is Vascular endothelial growth factor receptor 2 (Homo sapiens) (UniProt P35968). The experiment in a line: Inhibition of VEGFR2 (unknown origin) at 1 uM relative to control; values are per cent of control.
Chain of Vascular endothelial growth factor receptor 2 (Homo sapiens) (P35968 whole entry): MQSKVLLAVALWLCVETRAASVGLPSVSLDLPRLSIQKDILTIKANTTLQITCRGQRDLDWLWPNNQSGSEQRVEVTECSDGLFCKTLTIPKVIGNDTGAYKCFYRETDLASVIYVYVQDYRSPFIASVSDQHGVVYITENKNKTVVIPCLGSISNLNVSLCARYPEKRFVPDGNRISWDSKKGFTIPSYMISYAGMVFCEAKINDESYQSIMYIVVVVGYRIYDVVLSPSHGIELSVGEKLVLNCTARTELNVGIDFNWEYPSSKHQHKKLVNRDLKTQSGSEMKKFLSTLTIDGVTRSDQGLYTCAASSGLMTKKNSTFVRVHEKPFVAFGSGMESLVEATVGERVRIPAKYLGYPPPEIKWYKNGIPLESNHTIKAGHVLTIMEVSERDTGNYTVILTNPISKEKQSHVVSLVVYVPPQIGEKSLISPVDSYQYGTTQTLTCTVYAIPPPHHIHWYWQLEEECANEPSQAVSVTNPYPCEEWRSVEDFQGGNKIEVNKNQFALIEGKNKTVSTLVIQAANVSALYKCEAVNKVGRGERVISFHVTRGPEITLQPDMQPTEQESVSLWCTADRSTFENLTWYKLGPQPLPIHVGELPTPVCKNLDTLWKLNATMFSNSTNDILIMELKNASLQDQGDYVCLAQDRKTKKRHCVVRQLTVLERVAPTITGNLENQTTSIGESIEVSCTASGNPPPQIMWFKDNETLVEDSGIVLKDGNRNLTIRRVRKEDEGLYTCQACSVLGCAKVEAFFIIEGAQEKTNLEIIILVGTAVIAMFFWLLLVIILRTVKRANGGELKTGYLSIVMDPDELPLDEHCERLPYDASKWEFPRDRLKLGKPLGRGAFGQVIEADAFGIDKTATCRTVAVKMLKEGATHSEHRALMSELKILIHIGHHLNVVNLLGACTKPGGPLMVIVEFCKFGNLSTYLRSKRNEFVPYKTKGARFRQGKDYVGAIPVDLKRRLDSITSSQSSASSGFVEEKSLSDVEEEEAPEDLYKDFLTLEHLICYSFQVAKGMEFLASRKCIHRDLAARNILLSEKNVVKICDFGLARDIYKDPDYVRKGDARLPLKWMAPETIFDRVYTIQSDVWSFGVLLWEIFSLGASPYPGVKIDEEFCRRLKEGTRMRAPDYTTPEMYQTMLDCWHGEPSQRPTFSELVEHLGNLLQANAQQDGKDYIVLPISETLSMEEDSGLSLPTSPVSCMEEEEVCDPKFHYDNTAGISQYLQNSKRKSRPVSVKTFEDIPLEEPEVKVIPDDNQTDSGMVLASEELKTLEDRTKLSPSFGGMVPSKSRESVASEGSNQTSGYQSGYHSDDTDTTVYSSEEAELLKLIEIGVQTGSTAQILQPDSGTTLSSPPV

Chain of 3-phosphoinositide-dependent protein kinase 1 (Homo sapiens) (O15530 whole entry): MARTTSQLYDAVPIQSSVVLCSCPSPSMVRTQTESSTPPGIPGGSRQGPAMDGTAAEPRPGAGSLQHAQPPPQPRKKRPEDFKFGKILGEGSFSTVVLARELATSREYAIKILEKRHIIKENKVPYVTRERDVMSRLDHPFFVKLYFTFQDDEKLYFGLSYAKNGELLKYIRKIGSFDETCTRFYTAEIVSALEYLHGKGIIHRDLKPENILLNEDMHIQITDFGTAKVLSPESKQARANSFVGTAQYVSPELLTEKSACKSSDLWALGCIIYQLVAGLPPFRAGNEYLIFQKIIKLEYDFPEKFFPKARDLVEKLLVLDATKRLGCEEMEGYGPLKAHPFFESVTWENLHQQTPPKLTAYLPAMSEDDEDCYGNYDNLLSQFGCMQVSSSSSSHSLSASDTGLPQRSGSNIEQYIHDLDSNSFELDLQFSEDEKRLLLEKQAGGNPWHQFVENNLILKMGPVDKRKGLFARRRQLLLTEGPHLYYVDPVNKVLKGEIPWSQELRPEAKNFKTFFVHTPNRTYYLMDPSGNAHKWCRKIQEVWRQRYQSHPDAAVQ
Chain of Mitogen-activated protein kinase 8 (Homo sapiens) (P45983 whole entry): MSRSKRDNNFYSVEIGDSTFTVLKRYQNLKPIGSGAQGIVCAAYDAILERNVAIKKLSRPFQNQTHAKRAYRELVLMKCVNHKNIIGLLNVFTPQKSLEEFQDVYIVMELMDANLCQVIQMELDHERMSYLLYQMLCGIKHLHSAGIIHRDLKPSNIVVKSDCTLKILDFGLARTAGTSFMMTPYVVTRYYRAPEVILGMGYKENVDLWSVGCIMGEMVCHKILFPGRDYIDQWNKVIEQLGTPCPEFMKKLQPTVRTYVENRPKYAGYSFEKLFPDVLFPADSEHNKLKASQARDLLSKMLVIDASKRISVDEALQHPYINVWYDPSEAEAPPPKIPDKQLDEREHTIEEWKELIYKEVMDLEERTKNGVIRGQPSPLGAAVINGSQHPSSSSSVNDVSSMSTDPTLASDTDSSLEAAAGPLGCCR

As for `CCc1ccccc1-c1ccc2nc(NC(=O)NCCN(C)C)sc2c1`, the results for the IC50 in the series “cells [1]” and in the series “cells [2]” were 410 nM and 310 nM, respectively.

Consider `CCOc1ccccc1-c1ccc2nc(NC(=O)NCCN3CCOCC3)sc2c1`, for which the figures for the IC50 in “cells [1]” and in “cells [2]” were 1090 nM and 210 nM, respectively.

On to `Cc1ccc(NC(=O)c2ccc(CN3CCN(C)CC3)cc2)cc1Nc1nccc(-c2cccnc2)n1` [IMATINIB], for which the IC50 in “cells [1]” is 4790 nM; in the series on K562, 170 nM; in the series “cells [3]”, greater than 10000 nM; in “cells [2]”, 92 nM.

Take `COc1ccccc1-c1ccc2nc(NC(=O)NCCN3CCN(C)CC3)sc2c1`: the IC50 was 78 nM in the series “cells [1]”, 420 nM with K562, greater than 10000 nM in the series “cells [3]” and 46 nM in “cells [2]”. Also, in series [4], the remaining at 24 h was 99.7%. The same molecule yielded a solubility in series [5] of 2240 µg/mL (≈ 5260 µM).

Take `COc1ccccc1-c1ccc2nc(NC(=O)NCCN3CCOCC3)sc2c1`: the IC50 in the series “cells [1]” was 290 nM; in “cells [2]”, 100 nM. Also, the inhibition result in the series on BaF3 was “Dose-dependent effect”.

As for `COc1ccccc1-c1ccc2nc(NC(=O)NCCO)sc2c1`, the IC50 in “cells [1]” was 140 nM; in the series with K562, 120 nM; in the series “cells [3]” it was greater than 10000 nM; in “cells [2]”, 89 nM. Besides, in series [4], the remaining at 24 h came to 100%. The concentration in solution in [5] (solubility) was 7.49 µg/mL (≈ 21.8 µM).

For `CCOc1ccccc1-c1ccc2nc(NC(=O)NCCCO)sc2c1`, the IC50 in “cells [1]” was found to be 560 nM; in the series “cells [2]”, 120 nM.

Regarding `COc1ccccc1-c1ccc2nc(NC(=O)NCCCO)sc2c1`, the IC50 was 290 nM in the series “cells [1]” and 82 nM in the series “cells [2]”.

With `CCOc1ccccc1-c1ccc2nc(NC(=O)NCCO)sc2c1`, the IC50 in the series “cells [1]” was determined as 1350 nM; in the series “cells [2]” it was 180 nM.

In the case of `CCOc1ccccc1-c1ccc2nc(NC(=O)NCCN3CCNCC3)sc2c1`, the IC50 in “cells [1]” amounted to 870 nM; in the series “cells [2]”, 110 nM.

Take `CCNC(=O)Nc1nc2ccc(-c3ccccc3OC)cc2s1`: the residual activity in [6] came out at 100%; in series [7], 4.5%; in [8], 100%; in series [9], 16%; in [10], 87%; in series [11], 100%. The residual activity in series [12] was 100%; in series [13], 100%; in [14], 100%; in [15], 4.5%; in [16], 79%; in series [17], 100%. For the same molecule, the residual activity in series [18] came out at 100%; in [20], 100%; in [21] it was 100%; in series [22], 72%; in [23] it was 100%; in series [24], 100%. The residual activity was found to be 67% in [25]; 100% in series [26]; 5% in the series listed under Homo sapiens [27]; 100% in [28]; 79% in series [29]; 100% in [30]. Moreover, the residual activity in [31] is 94%; in series [32] it was 93%; in series [33] it was 100%; in series [34] it was 58%; in series [35], 100%; in [36], 67%. Besides, the residual activity (in series [37]; in series [38]; in the series filed under Homo sapiens [39]; in series [40]; in [41]; in [42]) was 100% each time. The results for the residual activity in series [43] and in [44] were 100% and 98%, respectively. For the same molecule, the values for the IC50 (in the series “cells [1]”; in [19]; in “cells [2]”) were 2140 nM, 0.11 nM and 3570 nM, respectively. Also, the remaining at 24 h in [4] was found to be 100%. The molecule also returned a solubility in series [5] of 0.0227 µg/mL (≈ 0.0693 µM).

Molecule `CCNC(=O)Nc1nc2ccc(C(=O)N3CCN(C)CC3)cc2[nH]1` showed an IC50 in [19] greater than 100000 nM.

For the molecule `CCc1ccccc1-c1ccc2nc(NC(=O)NCCN3CCOCC3)sc2c1`, the results for the IC50 in “cells [1]” and in “cells [2]” were 1440 nM and 280 nM, respectively.

The molecule `COC(=O)Nc1nc2ccc(C(=O)c3cccs3)cc2[nH]1` [NOCODAZOLE] had an IC50 in [19] of 640 nM.

As for `CCNC(=O)Nc1nc2ccc(C(=O)Nc3ccncc3)cc2[nH]1`, in series [19], the IC50 was greater than 100000 nM.

A word on the IC50: it is the midpoint of a concentration-inhibition curve. In general, solubility refers to the dissolved amount per volume that the medium holds. Low readings indicate little dissolved substance, high ones much dissolved substance.
